From ChEMBL document CHEMBL1255256, “Bobel-24 activity against Cryptosporidium parvum in cell culture and in a SCID mouse model” (Antimicrob Agents Chemother, 2008)
Activity calls are given as the source filed them. No cut-off for these calls is given here.

Experiments:
Cryptosporidium parvum [1] = experiment: Antimicrobial activity against Cryptosporidium parvum infected in HCT8 cells assessed as growth inhibition at 90 uM pretreated for 30 min before infection measured after 48 hrs; type: functional; conditions: HCT-8, read-out: GI
Outline: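 HCT-8 cells preincubated with 90 μM compound at 37°C for 30 min, then infected with excysted oocysts (8 × 10^5/ml). Meronts and gamonts counted after rhodamine-C3C3 mAb staining, 30 fields/well, four replicate wells; percent inhibition versus medium control and inhibition score.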

Cryptosporidium parvum [2] = experiment: Antiparasitic activity against Cryptosporidium parvum sprozoites assessed as growth inhibition at 90 uM after 48 hrs; type: functional; conditions: read-out: GI
Outline: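 Excysted sporozoite suspension incubated with 90 μM compound at 37°C for 30 min, then used to infect confluent HCT-8 monolayers. Developmental stages counted after rhodamine-C3C3 mAb staining, 30 fields/well, four replicate wells; percent inhibition versus medium control and inhibition score.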

Cryptosporidium parvum [3] = experiment: Antiparasitic activity against Cryptosporidium parvum infected into human HCT-8 cells assessed as growth inhibition at 22 uM after 48 hrs; type: functional; conditions: HCT-8, 48 h, read-out: GI
Outline: (§1)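 HCT-8 monolayers inoculated with 8 × 10^5 oocysts/ml, then incubated with 90, 45 or 22 μM compound (DMSO stock diluted in PBS). Fixed cultures stained with rhodamine-C3C3 mAb; developmental stages (meronts, gamonts) counted per field over 30 fields, mean of four replicate wells ± SD; percent growth inhibition versus medium and inhibition score (0–4).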

Cryptosporidium parvum [4] = experiment: Antiparasitic activity against Cryptosporidium parvum infected into human HCT-8 cells assessed as growth inhibition at 45 uM after 48 hrs; type: functional; conditions: HCT-8, 48 h, read-out: GI; outline: as §1
HCT-8 = experiment: Cytotoxicity against human HCT8 cells assessed as cell viability by MTT assay; type: cell-based
Outline: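 HCT-8 cells exposed to compound and viability measured by MTT assay as percent viable cells.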

Cryptosporidium parvum [5] = experiment: Antimicrobial activity against Cryptosporidium parvum DE infected in HCT8 cells assessed as growth inhibition at 90 uM after 24 hrs; type: functional; conditions: HCT-8, 24 h, read-out: GI
Outline: (§2)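 Confluent HCT-8 monolayers inoculated with 8 × 10^5 excysted oocysts/ml, then infected cells treated with 90 μM compound (DMSO stock diluted in PBS) at 37°C in 5% CO2 (24 h per table footnote; 48 h per text). Fixed cells stained with rhodamine-labeled C3C3 mAb; meronts and gamonts counted in 30 fields/well, four replicate wells; percent inhibition and inhibition score versus medium control.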

Cryptosporidium parvum [6] = experiment: Antiparasitic activity against Cryptosporidium parvum infected into human HCT-8 cells assessed as growth inhibition at 90 uM after 48 hrs; type: functional; conditions: HCT-8, 48 h, read-out: GI; outline: as §2
Cryptosporidium parvum [7] = experiment: Antimicrobial activity against Cryptosporidium parvum infected in HCT8 cells assessed as decrease in parasite count at 22 to 90 uM after 48 hrs; type: functional, organism-based; conditions: HCT-8; outline: as §1
Cryptosporidium parvum [8] = experiment: Antimicrobial activity against Cryptosporidium parvum infected in HCT8 cells assessed as growth inhibition rate at 22 to 90 uM after 48 hrs; type: functional, organism-based; conditions: HCT-8; outline: as §1
Cryptosporidium parvum [9] = experiment: Antimicrobial activity against Cryptosporidium parvum infected in SCID mouse assessed as decrease in oocyst shedding at 125 mg/kg/day, po for 2 weeks and measured every 3 days during treatment; type: functional, organism-based
Outline: (§3)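 Female C.B-17 SCID mice, 7 weeks old, infected orally with 1 × 10^7 oocysts in PBS; chronic infection allowed for 25 days. Compound suspended with polyvinylpyrrolidone, given orally at 250 (n=10) or 125 (n=10) mg/kg/day for 2 weeks; controls were PVP in water and untreated mice. Oocysts per 50 μl concentrated feces counted by IIF every 3 days; ANOVA with LSD.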

Cryptosporidium parvum [10] = experiment: Antimicrobial activity against Cryptosporidium parvum infected in SCID mouse assessed as decrease in oocyst shedding at 125 mg/kg/day, po for 2 weeks and measured 3 to 7 days after treatment; type: functional, organism-based; outline: as §3
Cryptosporidium parvum [11] = experiment: Antimicrobial activity against Cryptosporidium parvum infected in SCID mouse assessed as decrease in oocyst shedding at 250 mg/kg/day, po for 2 weeks and measured 3 to 7 days after treatment; type: functional, organism-based; outline: as §3

`Oc1c(I)cc(I)cc1I` was tested, and the inhibition of growth at 90 µM (Cryptosporidium parvum [1]) was 36%, the inhibition of growth at 90 µM (Cryptosporidium parvum [2]) was 27.8% and the inhibition of growth at 22 µM (Cryptosporidium parvum [3]) was 50.1%. For the same compound, the inhibition of growth at 45 µM (Cryptosporidium parvum [4]) was 92.5%, the Activity (HCT-8) was “Non-toxic” and the inhibition of growth at 90 µM (Cryptosporidium parvum [5]) was 99.6%. The inhibition of growth at 90 µM (Cryptosporidium parvum [6]) was 96.5%, the Activity (Cryptosporidium parvum [7]) was “Dose-dependent effect” and the Activity (Cryptosporidium parvum [8]) was “Dose-dependent effect”. The Activity (Cryptosporidium parvum [9]) was “Active”, the Activity (Cryptosporidium parvum [10]) was “inactive” and the Activity (Cryptosporidium parvum [11]) was “inactive”.
